Screening results (PubChem)
TDP2 absorb – blocks human TDP2 phosphodiesterase activity; recombinant TDP2, T5PNP hydrolysis, p-nitrophenol absorbance 415 nm; inhibition, % at 12.8 µM; O95551; 370,000 tested, 0.34% active;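 active = inhibition above the mean of all tested compounds plus 3 SD, set per campaign, cut at about 25% in these data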;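 also: 0% = DMSO with enzyme and 100% = buffer with substrate but no TDP2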
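Test system: Human TDP2 enzyme | Reagent: 5 mM T5PNP | Compound dosing: 12.8 µM single point, 1% DMSO | Incubation: Enzyme reaction with compound for 2 h at 37 °C | Technique: p-Nitrophenol epi absorbance | Read-out: % inhibition relative to enzyme-containing and enzyme-free wells | Benchmarks: High control without enzyme, low control DMSO plus TDP2 | Replicates: Singlicate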
GSTO1 counter – GSTO1 inhibition, counter-screen for RBBP9 inhibitors; P78417; recombinant GSTO1, activity-based probe fluorescence polarization; AID 1974; 300,000 tested, 1.1% active; inhibition, % at 5.96 µM;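 active = inhibition above the campaign mean inhibition plus 3 SD, cut at about 35% in these data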;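 also: 0% = GSTO1-1 with DMSO and 100% = wells lacking GSTO1-1 enzyme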
Target sequence (P78417 whole entry, looked up): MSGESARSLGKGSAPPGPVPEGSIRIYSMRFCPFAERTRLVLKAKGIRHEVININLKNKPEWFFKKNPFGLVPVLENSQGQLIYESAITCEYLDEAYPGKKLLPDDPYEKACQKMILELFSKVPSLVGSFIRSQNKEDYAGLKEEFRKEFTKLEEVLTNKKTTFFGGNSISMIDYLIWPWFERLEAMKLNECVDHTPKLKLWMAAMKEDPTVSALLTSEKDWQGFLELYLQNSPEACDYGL
GASC-1 inh – inhibitors of human GASC-1 (JMJD2C) demethylase; Q9H3R0; GST-JMJD2C(1-420) H3K9me3 demethylation, DELFIA europium; inhibition, % at 2.35 µM; 330,000 tested, 0.069% active;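 active = more than half of a compound's replicate wells show inhibition beyond 50%, single wells judged on their own value; inconclusive = some, but no more than half, of replicates pass 50% inhibition; inactive = no replicate passes 50% inhibition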;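 also: signal counts dimethyl H3K9 product captured on neutravidin plate; 0% = median of DMSO wells and 100% = 0.3 times that DMSO median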
Target sequence (Q9H3R0 1-420 limits assumed): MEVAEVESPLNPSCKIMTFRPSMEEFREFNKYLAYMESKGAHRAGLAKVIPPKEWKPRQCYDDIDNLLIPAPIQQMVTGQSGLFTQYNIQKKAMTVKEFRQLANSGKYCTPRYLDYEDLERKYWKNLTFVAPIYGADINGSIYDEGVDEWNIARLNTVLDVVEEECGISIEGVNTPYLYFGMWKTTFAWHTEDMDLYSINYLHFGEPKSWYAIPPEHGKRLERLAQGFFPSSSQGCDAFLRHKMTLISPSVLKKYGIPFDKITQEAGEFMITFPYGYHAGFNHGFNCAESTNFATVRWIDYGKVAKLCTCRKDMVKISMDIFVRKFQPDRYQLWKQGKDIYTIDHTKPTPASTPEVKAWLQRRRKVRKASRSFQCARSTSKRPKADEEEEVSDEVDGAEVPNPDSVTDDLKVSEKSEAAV
PAD4 inh – PAD4 (human) enzyme inhibition; Q9UM07; recombinant PAD4, RCA probe fluorescence polarization; inhibition, % at 6.36 µM; 330,000 tested, 0.41% active; AID 485272;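 active = percent inhibition above a cutoff equal to the mean of all tested compounds plus 3 SD, cut at about 15% in these data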;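 also: 0% = PAD4 with RCA probe and DMSO and 100% = probe without PAD4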
SUMO HTRF inh – inhibitors of human SUMOylation (UBC9). P63279. HTRF SUMOylation assay, SAE1/SAE2 + UBC9, in vitro. inhibition, % at 35 µM. 290,000 tested, 0.36% active. AID 2006; in the data active = inhibition above about 50%, passing the limit was not always enough; inconclusive = no clear call, values can overlap the other calls
Target sequence (P63279 whole entry, looked up): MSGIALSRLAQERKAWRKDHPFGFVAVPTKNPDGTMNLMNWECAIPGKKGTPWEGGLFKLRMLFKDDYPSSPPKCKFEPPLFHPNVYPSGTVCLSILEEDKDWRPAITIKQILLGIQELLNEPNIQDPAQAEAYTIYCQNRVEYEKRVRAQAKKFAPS
Apaf1 inhib – human Apaf-1 inhibition. inhibition, % at 20 µM. 330,000 tested, 0.71% active. reconstituted apoptosome caspase-3 activity, DEVD-Rh110 fluorescence; active = inhibition of at least 40% at 20 µM;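 also: plate controls were DMSO wells for no effect and DEVD-CHO caspase inhibitor wells for full effect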
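Material: biochemical Apaf-1 apoptosome reconstitution. Medium: Hepes buffer, pH 7.5. Also added: cytochrome c activation, bis-DEVD rhodamine 110 substrate. Timing: 30 min compound preincubation, 50 min activation, room temperature. Measured by: rhodamine 110 fluorescence at Ex 480/Em 540 nm.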
GSTO1 inh conf – confirmation of human GSTO1 inhibitors; shares compounds with GSTO1 counter; recombinant GSTO1, probe fluorescence polarization; inhibition, % at 5.96 µM; 2,400 tested, 54% active; AID 2176;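 active = inhibition above the primary screen's cutoff, its mean inhibition plus 3 SD, cut at about 35% in these data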;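 also: loss of polarization as inhibitors block binding of rhodamine sulfonate ester activity probe; 0% = GSTO1 with DMSO and 100% = wells lacking GSTO1 enzyme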
PAD4 confirm – PAD4 (human) inhibition, confirmed. shares compounds with PAD4 inh. recombinant PAD4, RCA probe fluorescence polarization. inhibition, % at 6.36 µM. 1,200 tested, 28% active;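 active = mean inhibition across replicates above the hit cutoff set by the earlier primary screen, cut at about 15% in these data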;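 also: inhibitors block active-site labeling by the probe so polarization falls; 0% = PAD4 with probe and DMSO and 100% = probe without PAD4 enzyme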
Apaf-1 inh conf – confirmation of Apaf-1 inhibitors. shares compounds with Apaf1 inhib. 1,800 tested, 25% active. reconstituted apoptosome, caspase-3 DEVD-Rh110 fluorescence. inhibition, % at 20 µM. AID 504614;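 active = mean inhibition of at least 40% at 20 µM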;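 also: plate controls were DMSO wells for no effect and DEVD-CHO caspase inhibitor control wells for full effect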
Rh110 interf inh – interferes with Rh110 fluorescence, flagging false Apaf-1 inhibitors; shares compounds with Apaf1 inhib; Rh110 fluorescence interference, quenched caspase reaction; activation (fluorescence interference), % at 20 µM; 1,800 tested, under 10 active; AID 504615;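 active = signal rise of 40% or more at 20 µM, treated as a fluorescence artifact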
Fluor interf inh – counter-screen for Apaf-1 inhibitors: fluorescence interference, dose response | shares compounds with Apaf1 inhib | 460 tested, under 10 active | fluorescence interference counterscreen, Apaf-1 assay format | AID 588538 | IC50, µM; call rule not given here
TDP2 inh conf – human TDP2 inhibition, confirmation; shares compounds with TDP2 absorb; inhibition, % at 12.8 µM; recombinant human TDP2, absorbance read-out; 1,100 tested, 22% active; in the data active = inhibition above about 25%;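 also: 0% = vehicle with enzyme and 100% = no enzyme buffer only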
* hit, by the source's call; ? = inconclusive; nt = no result given. In the library only some 1.6% were active in any assay of this set; here they are far more common.

SMILES | TDP2 absorb | GSTO1 counter | GASC-1 inh | PAD4 inh | SUMO HTRF inh | Apaf1 inhib | PAD4 confirm | others
CC(C)(C)n1nnnc1C1CN=C(c2ccccc2)c2cc(Cl)ccc2N1 (configuration not stated) | 11 | nt | nt | nt | nt | nt | nt
CCCCCC[N+](=O)[O-] | 1 | nt | 9 | -3 | nt | -6 | nt
O=c1cc(C(F)(F)F)c2cc3c4c(c2o1)CCCN4CCC3 | -2 | 14 | 4 | 35* | 18 | 2 | 38*
O=C(COC(=O)Cc1ccccc1)Nc1cccnc1Cl | 9 | 2 | 3 | -5 | 22 | -12 | nt
CCc1cccc(CC)c1N(COC)C(=O)CCl | 5 | nt | nt | nt | nt | nt | nt
N#CC1(c2ccccc2)CCN(C2CC(=O)N(c3ccc(F)cc3)C2=O)CC1 (configuration not stated) | 8 | 3 | 4 | 18* | 14 | -12 | 3
C[n+]1c(-c2ccccc2)c2cc(N)ccc2c2ccc(N)cc21 | 58* | 104* | 8 | 81* | 101* | 98* | 74* | GSTO1 inh conf=90*;Apaf-1 inh conf=80*;Rh110 interf inh=2;Fluor interf inh=>100;TDP2 inh conf=20
CC(C)(C)c1cc(O)ccc1O | 3 | nt | nt | nt | nt | nt | nt
O=c1[nH]c(=S)n(-c2ccc(Br)cc2)c(O)c1C=Nc1ccc(N2CCOCC2)cc1 | -3 | 33 | 3 | -11 | 29 | 15 | nt
O=C(NCCN1CCC2(CC1)C(=O)NCN2c1ccccc1)c1cccnc1Cl | -1 | nt | nt | nt | nt | nt | nt
CCOc1ccc(Cc2c(O)[nH]c(=O)[nH]c2=O)cc1 | -8 | 23 | -35 | 1 | 32 | 13 | nt
CCN(CC)c1ccc(/C=C2/C(=O)NC(=O)N(CC3CCCO3)C2=O)cc1 (configuration not stated) | 3 | 43* | -7 | -15 | 4 | -2 | nt | GSTO1 inh conf=8
N/C(=N\N=C/c1ccc(-c2ccc(O)c(C(=O)O)c2)o1)N[N+](=O)[O-] | 28* | 40* | -3 | 1 | 23 | -8 | nt | GSTO1 inh conf=57*;TDP2 inh conf=-2
COCCCn1c(N)c(C(=O)NCc2ccco2)c2nc3ccccc3nc21 | 92* | 76* | 7 | -5 | 98 | 95* | nt | GSTO1 inh conf=2;Apaf-1 inh conf=19;Rh110 interf inh=7;TDP2 inh conf=15
O=c1[nH]c(=S)n(-c2ccccc2F)c(O)c1C=Nc1ccc(N2CCOCC2)cc1 | 2 | 43* | 3 | 17* | 26 | 2 | 3
O=c1c2ccccc2nc(/C=C/c2ccc(O)c(O)c2)n1-c1ccccc1 | -27 | 44* | 3 | -4 | 13 | 13 | nt | GSTO1 inh conf=7
C=CCN1CC[C@]23c4c5ccc(O)c4OC2C(=O)CC[C@@]3(O)[C@H]1C5 (some centres not stated) | 2 | nt | nt | nt | nt | nt | nt
C[C@H]1CNCCN1c1ccc(N2CC[C@H](O)C2)c(C#N)c1 | 1 | nt | nt | nt | nt | nt | nt
Cc1cc(N2CCNC[C@H]2C)ccc1N1CCN[C@@H](C)C1 | -5 | nt | nt | nt | nt | nt | nt
COCCNC(=O)c1c(N)n(Cc2ccco2)c2nc3ccccc3nc12 | 7 | 21 | 5 | -7 | 38 | 10 | nt
COc1ccc(OC)c(N2C(=O)NC(=O)/C(=C\c3ccc([N+](=O)[O-])s3)C2=O)c1 | 28* | 40* | 7 | -26 | 39 | 25 | nt | GSTO1 inh conf=26;TDP2 inh conf=18
CN(C)C1C(=O)C(C(N)=O)=C(O)C2(O)C(=O)C3=C(O)c4c(O)cccc4C(C)(O)C3CC12 (configuration not stated) | nt | 70* | 1 | -1 | 25 | nt | nt | GSTO1 inh conf=28
O=C(NC1CN2CCC1CC2)c1ccc(Cl)cc1 (configuration not stated) | 12 | nt | nt | nt | nt | nt | nt
COC(=O)C1C(c2ccc(I)cc2)CC2CCC1N2C (configuration not stated) | -3 | nt | nt | nt | nt | nt | nt
N#Cc1ccc2nc(-c3ccc(CN4CCC(n5nnc6ccccc65)CC4)cc3)c(-c3ccccc3)nc2c1 | 6 | nt | nt | nt | nt | nt | nt
SMILES | TDP2 absorb | GSTO1 counter | GASC-1 inh | PAD4 inh | SUMO HTRF inh | Apaf1 inhib | PAD4 confirm | others
CN1CCc2cc(O)cc3c2[C@H]1Cc1ccc(O)c(O)c1-3 | 14 | 99* | 8 | 10 | nt | 38 | nt | GSTO1 inh conf=10
COc1ccc(N2C(=O)NC(=O)/C(=C\c3ccccc3[N+](=O)[O-])C2=O)cc1 | 3 | -2 | 6 | -3 | -4 | -6 | nt
CC(C)(C)OC(=O)c1c(N)n(Cc2ccco2)c2nc3ccccc3nc12 | 67* | 56* | -6 | 19* | 24 | 17 | nt | GSTO1 inh conf=3;TDP2 inh conf=-4
Cc1[nH]n(-c2ccccc2)c(=O)c1C(c1ccc([N+](=O)[O-])cc1)c1c(C)[nH]n(-c2ccccc2)c1=O | nt | 59* | ? | 66* | 92 | 79* | -18 | Apaf-1 inh conf=30;Rh110 interf inh=10
C=CCn1c(O)c(C(CC)=Nc2ccc(N(C)C)cc2)c(=O)[nH]c1=O | 7 | 65* | 7 | 30* | 40 | 6 | 9 | GSTO1 inh conf=3
c1ccc(CCCN2CCN(CCOC(c3ccccc3)c3ccccc3)CC2)cc1 | 0 | 0 | -15 | -1 | nt | 51* | nt | Apaf-1 inh conf=18;Rh110 interf inh=9
O=[N+]([O-])c1ccc(N2CCCCC2)c2ncccc12 | -5 | 11 | 3 | -8 | 14 | 5 | nt
Cc1ccccc1NC(=O)Cc1nc(COC(=O)Cc2ccccc2)cs1 | 7 | nt | 1 | 47* | nt | 3 | -8
Cc1ccc(OC(=O)N(C)C[C@@H]2OCc3ccccc3-c3c(n(C)c4ccccc34)C(=O)N([C@H](C)CO)C[C@H]2C)cc1 | 5 | nt | nt | nt | nt | nt | nt
COP(=O)(OC)C(O)C(Cl)(Cl)Cl (configuration not stated) | nt | 44* | -3 | -1 | -24 | -12 | nt | GSTO1 inh conf=34
CCCCn1c(O)c(C(C)=NCCCn2ccnc2)c(=O)[nH]c1=O | 0 | 9 | 15 | 27* | 9 | -5 | 16*
CN(C)C(=O)Oc1cccc2c(OC(=O)N(C)C)cccc12 | 2 | 8 | -8 | 24* | -3 | 2 | 7
C=CC1C[N+]2(C)CCC1CC2C(O)c1ccnc2ccccc12 (configuration not stated) | 10 | nt | nt | nt | nt | nt | nt
